Reference: ChEMBL document CHEMBL1121710, “alpha-Ethynyl and alpha-vinyl analogues of ornithine as enzyme-activated inhibitors of mammalian ornithine decarboxylase” (J Med Chem, 1981)

Columns and labels:
[1] = target: T1, Ornithine decarboxylase (Rattus norvegicus) (UniProt P09057); assay: The compound was tested for the inhibitory activity against L-orinithine carboxylase in ventral prostate of the rat at dose 25 mg/kg, ip); type: functional, organism-based; parameters: dose 25 mg/kg; scale not given: the % may be the effect or the level left; details: Prostate gland
T1 sequence (whole entry): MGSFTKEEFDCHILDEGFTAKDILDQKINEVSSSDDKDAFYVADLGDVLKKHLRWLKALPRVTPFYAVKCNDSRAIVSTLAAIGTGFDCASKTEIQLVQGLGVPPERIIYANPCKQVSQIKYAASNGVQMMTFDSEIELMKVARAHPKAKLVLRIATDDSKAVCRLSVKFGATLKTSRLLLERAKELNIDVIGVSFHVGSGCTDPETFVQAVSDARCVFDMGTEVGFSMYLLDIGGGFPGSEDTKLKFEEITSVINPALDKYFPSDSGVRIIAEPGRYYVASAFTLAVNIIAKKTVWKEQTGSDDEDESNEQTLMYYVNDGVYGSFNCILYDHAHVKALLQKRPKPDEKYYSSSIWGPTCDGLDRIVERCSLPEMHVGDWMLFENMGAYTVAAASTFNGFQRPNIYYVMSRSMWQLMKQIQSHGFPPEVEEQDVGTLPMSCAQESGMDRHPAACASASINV
Outline: (§1)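 Male Sprague–Dawley rats (200–220 g), fed ad libitum, 12 h light/dark. Single ip dose in 0.9% saline; saline-injected controls. Killed by decapitation 5 h later at a fixed time of day. Ventral prostate, testis and thymus homogenized; ODC activity measured as CO2 release and expressed as % of control. Mean ± SEM of five animals; Student's t test.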

[2] = target: T1, Ornithine decarboxylase (Rattus norvegicus); assay: The compound was tested for the inhibitory activity against L-orinithine carboxylase in ventral prostate of the rat dose 200 mg/kg, ip); type: functional, organism-based; parameters: dose 200 mg/kg; scale not given: the % may be the effect or the level left; details: Prostate gland; at 200 mg/kg; outline: as §1
[3] = target: T1, Ornithine decarboxylase (Rattus norvegicus); assay: Effect on the time of half-inactivation of ornithine decarboxylase at 10 uM concentration; type: functional
Outline: (§2)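 Rat liver ODC from thioacetamide-treated rats (150 mg/kg, 18 h before sacrifice), purified about tenfold by acid treatment at pH 4.6. Enzyme preincubated at 37 °C in 30 mM sodium phosphate pH 7.1 with 5 mM dithiothreitol, 0.1 mM pyridoxal phosphate, inhibitor and 1 mM effector where listed. Half-inactivation time derived from pseudo-first-order loss.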

[4] = target: T1, Ornithine decarboxylase (Rattus norvegicus); assay: The compound was tested for the inhibitory activity against L-orinithine carboxylase in ventral prostate of the rat at dose 50 mg/kg, ip); type: functional, organism-based; parameters: dose 50 mg/kg; scale not given: the % may be the effect or the level left; details: Prostate gland; outline: as §1
[5] = target: T1, Ornithine decarboxylase (Rattus norvegicus); assay: The compound was tested for the inhibitory activity against L-orinithine carboxylase in rat testis. dose 200 mg/kg, ip); type: functional, organism-based; parameters: dose 200 mg/kg; scale not given: the % may be the effect or the level left; details: at 200 mg/kg; outline: as §1
[6] = target: T1, Ornithine decarboxylase (Rattus norvegicus); assay: Effect on the time of half-inactivation of ornithine decarboxylase in the presence of 10 uM concentration + 1 mM D-2-methylornithine; type: functional; outline: as §2
[7] = target: T1, Ornithine decarboxylase (Rattus norvegicus); assay: The compound was tested for the inhibitory activity against L-orinithine carboxylase in ventral prostate of the rat at dose 12.5 mg/kg, ip); type: functional, organism-based; parameters: dose 12.5 mg/kg; scale not given: the % may be the effect or the level left; details: Prostate gland; outline: as §1
[8] = target: T1, Ornithine decarboxylase (Rattus norvegicus); assay: The compound was tested for the inhibitory activity against L-orinithine carboxylase in rat thymus. dose 200 mg/kg, ip); type: functional, organism-based; parameters: dose 200 mg/kg; scale not given: the % may be the effect or the level left; details: at 200 mg/kg; outline: as §1
[9] = target: T1, Ornithine decarboxylase (Rattus norvegicus); assay: Effect on the time of half-inactivation of ornithine decarboxylase in the presence of 10 uM concentration + 1 mM L-ornithine; type: functional; outline: as §2
[10] = target: T1, Ornithine decarboxylase (Rattus norvegicus); assay: The compound was tested for the inhibitory activity against L-orinithine carboxylase inventral prostate of the rat at dose 100 mg/kg, ip); type: functional, organism-based; parameters: dose 100 mg/kg; scale not given: the % may be the effect or the level left; details: Prostate gland; outline: as §1
[11] = target: T1, Ornithine decarboxylase (Rattus norvegicus); assay: Effect on the time of half-inactivation of ornithine decarboxylase in the presence of 10 uM concentration + 1 mM L-2-methylornithine; type: functional; outline: as §2

C#CC(N)(CCCN)C(=O)O (stereo unspecified) showed a Control [1] of 56%, a Control [2] of 18% and a Time of half inactivation [3] of 18 min. For the same compound, the Control [4] was 40%, the Control [5] was 80% and the Time of half inactivation [6] was 26 min. For the same compound, the Control [7] was 59%, the Control [8] was 54% and the Time of half inactivation [9] was 81 min. The Control [10] was 19% and the Time of half inactivation [11] was 270 min.
